TRPC6 inh: blocks the mouse TRPC6 cation channel; B-score at 10 µM; 1.1% of 310,000 active; AID 2553; HEK293-TRPC6, membrane potential dye, ACh-evoked depolarization; hits give low values;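 active = B-score under library mean minus 3 SD, initial fluorescence not abnormally high, positive integrated signal ratio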;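 also: B-score derived from integrated fluorescence ratio over the kinetic read; more negative B-score means stronger inhibition of depolarization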
TRPC4 PAM: allosteric potentiators of mouse TRPC4 channel; AID 2227; B-score at 10 µM; Q9QUQ5; 0.42% of 310,000 active; HEK293 TRPC4beta/mu-opioid, DAMGO EC20, Fluo-4 Ca2+ flux; hits give high values;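 active = B-score of calcium response area above 5 SD of library B-scores, with initial fluorescence ratio within 5 SD of library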;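 also: B-score of integrated fluorescence ratio over time as area under calcium response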
Target sequence (Q9QUQ5 whole entry, looked up): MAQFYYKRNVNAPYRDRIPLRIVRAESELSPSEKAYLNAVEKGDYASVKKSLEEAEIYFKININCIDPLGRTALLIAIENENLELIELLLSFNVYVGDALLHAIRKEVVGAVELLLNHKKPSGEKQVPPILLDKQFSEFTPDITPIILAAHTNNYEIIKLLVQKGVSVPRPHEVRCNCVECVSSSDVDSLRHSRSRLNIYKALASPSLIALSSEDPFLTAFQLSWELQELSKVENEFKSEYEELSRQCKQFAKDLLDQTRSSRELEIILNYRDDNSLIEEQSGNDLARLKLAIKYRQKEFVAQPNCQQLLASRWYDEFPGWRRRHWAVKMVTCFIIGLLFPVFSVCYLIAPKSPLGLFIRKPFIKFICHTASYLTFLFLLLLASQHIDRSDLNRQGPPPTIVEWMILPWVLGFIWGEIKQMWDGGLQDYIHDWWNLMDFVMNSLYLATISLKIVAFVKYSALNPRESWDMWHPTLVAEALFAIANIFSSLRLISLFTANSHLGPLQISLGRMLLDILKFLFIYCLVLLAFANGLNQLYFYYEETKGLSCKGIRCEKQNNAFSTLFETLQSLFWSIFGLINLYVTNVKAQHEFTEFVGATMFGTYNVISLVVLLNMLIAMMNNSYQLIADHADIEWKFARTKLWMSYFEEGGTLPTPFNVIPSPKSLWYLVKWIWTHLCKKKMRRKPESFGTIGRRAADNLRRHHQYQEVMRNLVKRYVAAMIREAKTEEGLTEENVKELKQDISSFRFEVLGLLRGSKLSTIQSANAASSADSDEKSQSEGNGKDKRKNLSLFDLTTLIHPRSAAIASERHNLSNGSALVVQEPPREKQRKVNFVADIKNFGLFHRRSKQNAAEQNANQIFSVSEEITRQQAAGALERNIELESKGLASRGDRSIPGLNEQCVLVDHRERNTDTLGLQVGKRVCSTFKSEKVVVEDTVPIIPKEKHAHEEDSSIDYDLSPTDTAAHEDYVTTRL
TRPC4 block: TRPC4 (mouse) channel inhibition; Q9QUQ5; HEK293 TRPC4beta/mu-opioid, DAMGO-evoked Fluo4 calcium flux; hits give low values; B-score at 10 µM; 0.39% of 300,000 active; AID 2247;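 active = B-score over 3 SD under the library average, no early fluorescence shift, positive overall ratio signal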
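System: stable TRPC4beta/mu-opioid receptor HEK293 cells; Dosing: single-point compound dosing; Measured by: Fluo4 Ca2+ flux fluorescence; Read-out basis: per-well B score of integrated baseline-normalized Fluo4 ratio.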
TRPC6 activator: activators of mouse TRPC6 channel; Q61143; HEK293-TRPC6 membrane potential dye fluorescence; hits give high values; B-score at 10 µM; 0.13% of 310,000 active;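 active = B-score of the integrated fluorescence ratio above library mean plus 3 SD, and starting fluorescence ratio within library mean plus 5 SD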;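 also: higher score means more depolarization so channel activation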
TRPC4 act: activators of mouse TRPC4 channel; 0.49% of 310,000 active; HEK293 TRPC4beta/mu-opioid, Fluo4 calcium fluorescence; hits give high values; Q9QUQ5; B-score at 10 µM; AID 2237;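 active = B-score above 5 SD of library B-scores, and initial fluorescence ratio not above library mean plus 5 SD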;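 also: positive B-score marks a calcium rise read as TRPC4 activation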
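Assay system – TRPC4beta and mu-opioid receptor HEK293 stable cells · Measured by – Fluo4 fluorescence, kinetic · Schedule – dye loading 45 min room temperature, 110 s kinetic read · Read-out – B-scored integrated calcium fluorescence ratio · Controls – buffer and maximal DAMGO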
Starred values were filed as active, the others as inactive; i = inactive. A selection: hits, their analogues and other compounds. The true share with any hit is near 2.3%.

SMILES	TRPC6 inh	TRPC4 PAM	TRPC4 block	TRPC6 activator	TRPC4 act
Clc1cc(Br)ccc1OCCn1ccnc1	i	i	-6*	i	84*
CCN1CCN(C(=O)c2ccc3c(=O)n(CCc4ccccc4)c(=O)[nH]c3c2)CC1	i	i	i	i	i
COc1ccc(C(O)(C(C)C)C(CN2CCOCC2)c2ccc(Cl)cc2)cc1 (stereo unspecified)	i	12*	i	i	i
O=C(Nc1ccc([N+](=O)[O-])cn1)C1CCCCC1	i	22*	i	i	i
CCCOc1ccc(NC(=O)CC2C(=O)N(CC)C(=S)N2CCCN2CCN(Cc3ccccc3)CC2)cc1 (stereo unspecified)	i	10*	i	i	i
c1ccc(CCNc2ccnc3cc4ccccc4cc23)cc1	i	i	i	i	i
COc1ccc(C(C(=O)NC2CCCC2)N(C(=O)c2csnn2)C2CC2)cc1 (stereo unspecified)	i	i	i	i	i
CCOC(=O)c1cc(=O)n(Cc2ccccc2C)c2ccccc12	i	15*	i	i	i
O=C(Nc1cccc(-n2cnnn2)c1)c1ccoc1COc1ccc(Cl)cc1	i	i	i	i	i
Cc1c(C)n(CCN(C)C)c2ncnc(NCc3ccccc3)c12	i	i	i	i	i
CCCCn1c(NCc2ccccc2O)nc2ccccc21	i	i	i	i	i
Oc1cccc(C2c3[nH]c4ccccc4c3CCN2Cc2ccc3c(c2)CCO3)c1 (stereo unspecified)	i	i	-6*	i	i
CCCN(CCC)CCCNC(=S)Nc1ccc2nc(N3CCN(C)CC3)cc(C)c2c1	i	13*	i	i	i
CC#CCN(Cc1ccco1)C(=O)c1ccc(OC2CCN(Cc3ccccn3)CC2)cc1	i	i	i	i	i
CCOC(=O)Cc1csc(NC(=O)NC2(C(F)(F)F)Oc3cc(Cl)c(Cl)cc3O2)n1	i	i	-7*	i	i
COc1ccccc1/C=C/CN1CCCC(CCC(=O)NCc2ccc(F)c(F)c2)C1 (stereo unspecified)	i	i	i	i	118*
N=c1oc2ccc(Cl)cc2cc1C(=O)NC1CCCCCC1	i	18*	i	i	i
Cc1ccc(CNS(=O)(=O)c2cn(C)c(=O)n(C)c2=O)cc1	i	i	i	i	i
Cc1ccc(-c2nc(CS(=O)CC(=O)NCc3ccc4c(c3)OCO4)c(C)o2)cc1 (stereo unspecified)	i	i	i	i	i
O=C(C1CC1)N1CCc2cc(Br)cc(S(=O)(=O)NCCCN3CCCC3)c21	i	i	i	i	60*
CCc1ccc(NC(=O)C2CCCN2S(=O)(=O)c2ccc3c(c2)C(C)(C)C(=O)N3C)cc1 (stereo unspecified)	i	i	i	i	i
Cc1ccccc1Nc1cc(C)c2c(O)cccc2n1	i	i	i	i	72*
CN(C)C1CCN(C(=O)c2cccc(OC3CCN(S(=O)(=O)N(C)C)CC3)c2)C1 (stereo unspecified)	i	i	i	i	i
CC1CCN(C(=O)CN(Cc2ccccc2)S(C)(=O)=O)CC1	i	i	i	i	i
Cn1c(N2CCN(C(=O)Nc3ccc(C(F)(F)F)cc3)CC2)nc2ccccc21	i	i	i	i	94*
SMILES	TRPC6 inh	TRPC4 PAM	TRPC4 block	TRPC6 activator	TRPC4 act
CCN(CC)Cc1ccc(OC)c(Cl)c1	i	i	i	i	i
CCOC(=O)C1(CCCc2ccccc2)CCN(Cc2cnn(C)c2)CC1	i	i	i	i	120*
Cc1cc(N2CCC(C)CC2)nc(NCc2ccccc2)n1	i	16*	-6*	i	i
O=C1CC(O)(C(F)(F)F)Oc2c1ccc1ccccc21 (stereo unspecified)	i	i	i	i	142*
CN(C)S(=O)(=O)NCC1CCCN(Cc2cc3ccccc3s2)C1 (stereo unspecified)	i	i	i	i	i
CCCn1c(N)c(C(=O)CSc2n[nH]c(-c3ccc(C)cc3)n2)c(=O)[nH]c1=O	i	123*	i	i	i
COc1ccc(C)cc1NC(=O)CCNS(=O)(=O)c1ccc2c(c1)CC(C)N2C(C)=O (stereo unspecified)	i	i	i	i	i
CCC(C)C(NC(=O)OCc1ccccc1)C(=O)NCC(c1ccccc1)N(C)C (stereo unspecified)	i	i	-5*	i	i
Cc1csc2c(N3CCN(C(=O)Nc4ccc(Cl)c(Cl)c4)CC3)ncnc12	i	i	i	i	91*
NS(=O)(=O)c1cccc(NC(=O)C(Cc2ccccc2)NC(=O)c2ccccc2)c1 (stereo unspecified)	i	i	i	i	i
Cc1ccc(CSc2nnc(-c3cccs3)n2C)cc1	i	i	i	i	i
Cc1ccc2cc(CN(CCN3CCOCC3)Cc3nnnn3Cc3ccco3)c(=O)[nH]c2c1C	i	i	i	i	i
O=C(NCc1ccco1)c1sc(=S)n2c1[nH]c(=O)c1ccccc12	i	i	i	i	114*
CCCOc1cccc(C(=O)NCCNC(=O)c2ccco2)c1	i	i	-6*	i	i
CC(=O)c1c2c3c(cccc3n(C)c1=O)C(=O)c1ccccc1-2	i	i	i	i	i
CCCC1Cc2[nH]c(=O)c(C#N)cc2CO1 (stereo unspecified)	i	i	i	i	i
O=[N+]([O-])c1ccccc1CN1CCN(S(=O)(=O)c2ccccc2)CC1	i	17*	i	i	i
Cn1ncc(C#N)c1/N=C/N(Cc1ccccc1)Cc1ccccc1	i	16*	i	i	i
Clc1ccc(OCCn2ccnc2)cc1Cl	i	14*	i	i	57*
CN(C)CCCN(C(=O)CCc1ccccc1)c1nc2c(F)cccc2s1	i	i	i	i	i
O=C(NCc1ccccn1)C(F)(F)C(F)(F)C(=O)NCc1ccccn1	i	i	i	i	i
CC(=O)Nc1cccc(NC(=O)C(=O)NCC(c2ccco2)N2CCc3ccccc3C2)c1 (stereo unspecified)	i	i	i	i	i
CCOC(=O)c1nc(C)nc(Sc2n[nH]c(-c3ccccc3)n2)c1C	i	i	i	i	i
CCCNC(=O)c1cc(Cl)c(NC(=O)C2=CSCCO2)cc1OC	i	i	i	i	i
CCCn1c(CN2CCN(c3cccc(Cl)c3)CC2)nc2c1c(=O)n(C)c(=O)n2C	i	12*	i	i	i

Source: PubChem (Johns Hopkins Ion Channel Center)
